Results: ChEMBL document CHEMBL1156065, “Structure-activity relationship study on alpha1 adrenergic receptor antagonists from beer” (Bioorg Med Chem Lett, 2009)

Tests used:
[1] = target: T1, Alpha-1A adrenergic receptor (Rattus norvegicus, UniProt P43140); test: Displacement of [3H]prazosin from rat salivary gland alpha1A adrenoceptor
T1 sequence (P43140 whole entry): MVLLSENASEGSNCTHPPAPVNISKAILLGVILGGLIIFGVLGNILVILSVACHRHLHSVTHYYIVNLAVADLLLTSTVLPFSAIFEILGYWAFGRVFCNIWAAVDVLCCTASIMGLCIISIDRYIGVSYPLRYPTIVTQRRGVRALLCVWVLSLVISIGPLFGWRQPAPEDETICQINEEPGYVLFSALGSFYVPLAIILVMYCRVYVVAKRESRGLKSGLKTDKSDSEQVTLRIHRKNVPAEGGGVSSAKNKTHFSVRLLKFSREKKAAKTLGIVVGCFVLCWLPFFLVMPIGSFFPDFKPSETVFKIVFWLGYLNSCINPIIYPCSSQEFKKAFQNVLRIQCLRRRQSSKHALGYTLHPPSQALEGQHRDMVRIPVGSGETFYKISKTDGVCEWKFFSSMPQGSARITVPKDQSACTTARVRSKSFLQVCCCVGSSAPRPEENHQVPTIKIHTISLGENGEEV
Outline: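 Rat salivary gland homogenate incubated with test samples and 0.06 nM [3H]-prazosin at 22 °C for 60 min. Stopped by vacuum filtration through glass-fiber filters, washed with 50 mM Tris–HCl, counted by liquid scintillation. Nonspecific binding defined with phentolamine and subtracted from total binding. IC50 taken as the concentration inhibiting specific binding by 50%.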

[2] = target: T1, Alpha-1A adrenergic receptor; test: Antagonist activity at rat alpha1A adrenoceptor assessed as inhibition of phenylephrine-induced contraction of caudal artery; format: functional, tissue-based
Outline: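 Isometric tension at 1 g resting load, equilibrated 30 to 60 min with repeated washes. Contraction induced by submaximal phenylephrine. After the response stabilized, test sample was added at increasing concentrations, up to 15 min per concentration or until the response was stable.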

SMILES	IC50 [1] [µM]	IC50 [2] [µM]
COC(=O)[C@@H]1c2cc(/C=C/C(=O)NCCCCNC(=N)N)ccc2O[C@H]1c1ccc(O)cc1	0.56	9.72
N=C(N)NCCCCNC(=O)/C=C/c1ccc2c(c1)[C@@H](C(=O)NCCCCNC(=N)N)[C@H](c1ccc(O)cc1)O2	0.29	14.3
COC(=O)[C@H]1c2cc(/C=C/C(=O)NCCCCNC(=N)N)ccc2O[C@@H]1c1ccc(O)cc1	2.16	42.2
N=C(N)NCCCCNC(=O)[C@@H]1c2cc(/C=C/C(=O)O)ccc2O[C@H]1c1ccc(O)cc1	> 100	> 100
N=C(N)NCCCCNC(=O)/C=C/c1ccc2c(c1)[C@@H](C(=O)NCCCCNC(=N)N)[C@@H](c1ccc(O)cc1)O2	2.44	17.7
N=C(N)NCCCCNC(=O)/C=C/c1ccc(O)cc1	57.6	> 100
N=C(N)NCCCCNC(=O)[C@H]1c2cc(/C=C/C(=O)O)ccc2O[C@@H]1c1ccc(O)cc1	> 100	> 100
N=C(N)NCCCCNC(=O)/C=C/c1ccc2c(c1)[C@H](C(=O)NCCCCNC(=N)N)[C@H](c1ccc(O)cc1)O2 [APERIDINE]	0.42	4.9
N=C(N)NCCCCNC(=O)/C=C/c1ccc2c(c1)[C@H](C(=O)NCCCCNC(=N)N)[C@@H](c1ccc(O)cc1)O2 [HORDATINE A]	0.31	19.3
